# Data published in ChEMBL document CHEMBL3856273, “Design, synthesis and biological evaluation of potential antibacterial butyrolactones” (Bioorg Med Chem, 2016).
# System: not listed separately
# Assay: Cytotoxicity against human Ca9-22 cells assessed as cell death at MIC after 24 hrs by LDH assay
# Type: toxicity, cell-based
# Settings: ca9-22, 24 h
# Procedure, shortened: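 Ca9-22 gingival epithelial cells were grown in DMEM with 10% heat-inactivated FBS and 2 mM L-glutamine at 37 °C, 5% CO2, then trypsinized and seeded at 70 000 cells/well for 24 h. Compound was applied for 24 h, with medium-only and Triton 1% controls (Triton = 100% cytotoxicity). Supernatant was mixed with CytoTox reagent for 30 min in the dark at room temperature, then stopped, and OD was read at 490 nm. Three experiments, each in triplicate.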
row,SMILES,mortality [%]
1,CCCCCCCCCCCCCCC[C@@H]1OC(=O)C(C)=C1C(=O)O,9.6
2,CCCCCCCCCCCCCCCC[C@@H]1OC(=O)C(C)=C1C(=O)O,12

# System: Streptococcus gordonii
# Assay: Bactericidal activity against Streptococcus gordonii DL1 preincubated for 24 hrs under anaerobic condition followed by incubation in columbia petri plates for 24 hrs by broth microdilution method
# Type: functional
# Settings: not given
# Procedure, shortened: (§1)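 CLSI broth microdilution in BHI. Compounds serially diluted 1:2 from 300 µg/mL; doxycycline control from 32.8 µg/mL; solvent mix also diluted. Wells inoculated with 3x10^7 CFU/mL, incubated 24 h anaerobically. MIC is the lowest clear well. Clear wells are plated on Columbia agar for 24 h; MBC is the lowest concentration killing ≥99% of inoculum.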
row,SMILES,MBC=>99 [µg/mL]
1,CCCCCCCCCCCCC[C@H]1OC(=O)C(C)=C1C(=O)O,18.75
2,C=C[C@H]1CC(=O)O[C@@H]1CCCCCCCCC,150
3,CCCCCCCCCCCCCCC[C@@H]1OC(=O)C(C)=C1C(=O)O,18.75
4,CCCCCCCCC[C@@H]1C=CC(=O)O1,300
5,CCCCCCCCCCCCC[C@@H]1OC(=O)C(C)=C1C(=O)O,18.75
6,CCCCCCCCC[C@@H]1OC(=O)C(C)=C1C(=O)O,>300
7,CCCCCCCCC[C@H]1OC(=O)C[C@H]1O,300
8,C=C[C@H]1CC(=O)O[C@@H]1CCCCCCCCCCCCC,75
9,CCCCCCCCCCCCC[C@@H]1C=CC(=O)O1,75
10,CCCCCCCCCCCCCCCC[C@@H]1OC(=O)C(C)=C1C(=O)O,9.38
11,CCCCCCCCC[C@H]1OC(=O)C(C)=C1C(=O)O,>300
12,CCCCCCC[C@@H]1OC(=O)C(C)=C1C(=O)O,>300
13,CCCCCCCCCCCCC[C@H]1OC(=O)C[C@H]1O,150
14,C[C@H]1c2cccc(O)c2C(=O)C2=C(O)[C@]3(O)C(=O)C(C(N)=O)=C(O)[C@@H](N(C)C)[C@@H]3[C@@H](O)[C@@H]21.O [DOXYCYCLINE],32.8

# System: not listed separately
# Assay: Cytotoxicity against human THP1 cells assessed as cell viability at MIC after 24 hrs by MTT assay relative to control
# Type: toxicity, cell-based, THP-1
# Settings: read-out: Activity
# Procedure, shortened: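 THP-1 grown in RPMI with pyruvate, Hepes and 10% FBS. Seeded at 70 000 cells/well and differentiated with PMA 10 ng/mL for 72 h. Medium removed, then compound at its MIC added for 24 h; Triton 1% positive control. MTT from 5 mg/mL stock for 4 h at 37 °C; acid-isopropanol solubilization; OD 595/655 nm as % of untreated. Three experiments in triplicate.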
row,SMILES,viability at 24 h [%]
1,CCCCCCCCCCCCCCC[C@@H]1OC(=O)C(C)=C1C(=O)O,107
2,CCCCCCCCCCCCCCCC[C@@H]1OC(=O)C(C)=C1C(=O)O,106

# System: Streptococcus gordonii
# Assay: Antibacterial activity against Streptococcus gordonii DL1 preincubated for 24 hrs under anaerobic condition followed by incubation in columbia petri plates for 24 hrs by broth microdilution method
# Type: functional
# Settings: not given
# Procedure, shortened: as §1
row,MIC [µg/mL],SMILES
1,4.69,CCCCCCCCCCCCC[C@H]1OC(=O)C(C)=C1C(=O)O
2,75,C=C[C@H]1CC(=O)O[C@@H]1CCCCCCCCC
3,150,CCCCCCCCC[C@@H]1C=CC(=O)O1
4,4.69,CCCCCCCCCCCCC[C@@H]1OC(=O)C(C)=C1C(=O)O
5,150,CCCCCCCCC[C@@H]1OC(=O)C(C)=C1C(=O)O
6,150,CCCCCCCCC[C@H]1OC(=O)C[C@H]1O
7,75,C=C[C@H]1CC(=O)O[C@@H]1CCCCCCCCCCCCC
8,75,CCCCCCCCCCCCC[C@@H]1C=CC(=O)O1
9,150,CCCCCCCCC[C@H]1OC(=O)C(C)=C1C(=O)O
10,> 300,CCCCCCC[C@@H]1OC(=O)C(C)=C1C(=O)O
11,75,CCCCCCCCCCCCC[C@H]1OC(=O)C[C@H]1O
12,0.51,C[C@H]1c2cccc(O)c2C(=O)C2=C(O)[C@]3(O)C(=O)C(C(N)=O)=C(O)[C@@H](N(C)C)[C@@H]3[C@@H](O)[C@@H]21.O [DOXYCYCLINE]

row,SMILES,MIC [µg/mL]
1,CCCCCCCCCCCCCCC[C@@H]1OC(=O)C(C)=C1C(=O)O,9.38
2,CCCCCCCCCCCCCCCC[C@@H]1OC(=O)C(C)=C1C(=O)O,9.38

# System: not listed separately
# Assay: Cytotoxicity against human THP1 cells assessed as cell death at MIC after 24 hrs by LDH assay
# Type: toxicity, cell-based
# Settings: thp-1, 24 h
# Procedure, shortened: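 THP-1 cells were grown in RPMI 1640 with 1 mM pyruvate, 10% FBS and 2 mM L-glutamine at 37 °C, 5% CO2. They were seeded at 70 000 cells/well and differentiated with PMA 10 ng/mL for 72 h. Medium was replaced with compound for 24 h, with medium-only and Triton 1% controls (Triton = 100%). LDH release was measured in supernatant with CytoTox reagent for 30 min in the dark at room temperature, then stopped, and OD was read at 490 nm. Three experiments, each in triplicate.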
row,SMILES,mortality [%]
1,CCCCCCCCCCCCCCC[C@@H]1OC(=O)C(C)=C1C(=O)O,20
2,CCCCCCCCCCCCCCCC[C@@H]1OC(=O)C(C)=C1C(=O)O,10

# System: not listed separately
# Assay: Cytotoxicity against human Ca9-22 cells assessed as cell viability at MIC after 24 hrs by MTT assay relative to control
# Type: toxicity, cell-based
# Settings: read-out: Activity
row,SMILES,viability at 24 h [%]
1,CCCCCCCCCCCCCCC[C@@H]1OC(=O)C(C)=C1C(=O)O,100
2,CCCCCCCCCCCCCCCC[C@@H]1OC(=O)C(C)=C1C(=O)O,96

# System: Streptococcus gordonii
# Assay: Antibacterial activity against Streptococcus gordonii DL1 incubated for 24 hrs under anaerobic condition by agar dilution method
# Type: functional
# Settings: DL1, 24 h
# Procedure, shortened: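 Columbia agar with horse blood containing compound at 300, 250, 200, 150, 100, 90, 80 or 70 µg/mL. Doxycycline positive control at 1:2 dilutions from 1.31 µg/mL; DMSO + methanol and water as negative controls. 2 µl spots of 10^5 CFU/mL inoculum, anaerobic incubation 24 h. MIC taken as lowest concentration preventing growth. Done three times.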
row,MIC [µg/mL],SMILES
1,90,CCCCCCCCCCCCC[C@H]1OC(=O)C(C)=C1C(=O)O
2,> 300,C=C[C@H]1CC(=O)O[C@@H]1CCCCCCCCC
3,300,CCCCCCCCC[C@@H]1C=CC(=O)O1
4,90,CCCCCCCCCCCCC[C@@H]1OC(=O)C(C)=C1C(=O)O
5,150,CCCCCCCCC[C@@H]1OC(=O)C(C)=C1C(=O)O
6,300,CCCCCCCCC[C@H]1OC(=O)C[C@H]1O
7,> 300,C=C[C@H]1CC(=O)O[C@@H]1CCCCCCCCCCCCC
8,> 300,CCCCCCCCCCCCC[C@@H]1C=CC(=O)O1
9,150,CCCCCCCCC[C@H]1OC(=O)C(C)=C1C(=O)O
10,> 300,CCCCCCC[C@@H]1OC(=O)C(C)=C1C(=O)O
11,> 300,CCCCCCCCCCCCC[C@H]1OC(=O)C[C@H]1O
12,0.41,C[C@H]1c2cccc(O)c2C(=O)C2=C(O)[C@]3(O)C(=O)C(C(N)=O)=C(O)[C@@H](N(C)C)[C@@H]3[C@@H](O)[C@@H]21.O [DOXYCYCLINE]

row,SMILES,MIC [µg/mL]
1,CCCCCCCCCCCCCCC[C@@H]1OC(=O)C(C)=C1C(=O)O,200
2,CCCCCCCCCCCCCCCC[C@@H]1OC(=O)C(C)=C1C(=O)O,> 300

# System: Streptococcus gordonii
# Assay: Potency index, ratio of doxycycline MBC=>99 to compound MBC=>99 for Streptococcus gordonii DL1
# Type: functional
# Settings: not given
row,SMILES,Ratio
1,CCCCCCCCCCCCCCC[C@@H]1OC(=O)C(C)=C1C(=O)O,2
2,CCCCCCCCCCCCCCCC[C@@H]1OC(=O)C(C)=C1C(=O)O,3
